PMC7609460 (Heliyon, 2020)

What was measured:
Type in all cases: cell-based
[1] = test system: CCRF-CEM cells; assay: Flow cytometric analysis of ROS production; conditions: 24 h, 50 μM, non-treated cells 0.6%
[2] = test system: HCT116 (p53-/-) colon adenocarcinoma cells; assay: Resazurin reduction assay; conditions: for IC50: Homo sapiens, HCT-116, 72 h; for Degree of resistance: ratio IC50 HCT116 (p53-/-) / IC50 HCT116 (p53+/+)
Method in brief: (§1)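 Resazurin reduction read after 72 h at 37 °C in humidified 5% CO2; fluorescence at 544 nm excitation and 590 nm emission. Test samples were dissolved in DMSO (final ≤0.1%). IC50 is the concentration that gives 50% inhibition of proliferation, derived by linear regression. Degree of resistance is IC50 in the resistant line divided by IC50 in its parental line. Selectivity index is IC50 in AML12 divided by IC50 in HepG2.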

[3] = test system: HCT116 (p53+/+) colon cancer cells; assay: Resazurin reduction assay; conditions: Homo sapiens, HCT-116, 72 h
Method in brief: as §1

[4] = test system: CCRF-CEM leukemia cells; assay: Resazurin reduction assay; conditions: Homo sapiens, 72 h
Method in brief: as §1

[5] = test system: MDA-MB-231-pcDNA breast adenocarcinoma cells; assay: Resazurin reduction assay; conditions: 72 h
Method in brief: as §1

[6] = test system: CEM/ADR5000 leukemia cells (P-glycoprotein-overexpressing); assay: Resazurin reduction assay; conditions: for IC50: Homo sapiens, ADR5000, 72 h; for Degree of resistance: ratio IC50 CEM/ADR5000 / IC50 CCRF-CEM
Method in brief: as §1

[7] = test system: MDA-MB-231-BCRP breast adenocarcinoma cells; assay: Resazurin reduction assay; conditions: for IC50: MDA-MB-231/BCRP, 72 h
Method in brief: as §1

[8] = test system: U87MG glioblastoma cells; assay: Resazurin reduction assay; conditions: Homo sapiens, U-87 MG, 72 h
Method in brief: as §1

[9] = test system: HepG2 hepatocarcinoma cells; assay: Resazurin reduction assay; conditions: Homo sapiens, HepG2, 72 h
Method in brief: as §1

[10] = test system: U87MG.ΔEGFR glioblastoma cells; assay: Resazurin reduction assay; conditions: for IC50: 72 h; for Degree of resistance: ratio IC50 U87MG.ΔEGFR / IC50 U87MG
Method in brief: as §1

[11] = test system: normal AML12 hepatocytes; assay: Resazurin reduction assay; conditions: for IC50: Mus musculus, AML12, 72 h; for Selectivity index: ratio IC50 AML12 hepatocytes / IC50 HepG2
Method in brief: as §1

[12] = test system: CCRF-CEM cells; assay: Cell cycle distribution by flow cytometry; conditions: 24 h treatment
Method in brief: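 CCRF-CEM cells (1×10^6) were treated for 24 h under standard culture conditions with various concentrations of test sample, or with DMSO (0.1% final) as control. Cell-cycle phases were read by flow cytometry from propidium iodide fluorescence of individual nuclei. At least three independent experiments, each with three repetitions.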

IC50 [2] | IC50 [3] | IC50 [4] | IC50 [5] | IC50 [6] | IC50 [7] | IC50 [8] | IC50 [9] | IC50 [10] | SMILES | ROS levels [1] | Degree of resistance [6] | IC50 [11] | Selectivity index [11] | Degree of resistance [2] | Degree of resistance [10] | cell cycle arrest phase [12] | Degree of resistance ([7]; ratio IC50 MDA-MB-231-BCRP / IC50 MDA-MB-231-pcDNA)
 |  |  |  |  |  |  |  |  | OO [H2O2, Hydrogen peroxide] | 94.30% |  |  |  |  |  |  | 
> 100 µM | > 100 µM | 10.4 ± 1.17 µM | > 100 µM | > 100 µM | > 100 µM | > 100 µM | > 100 µM | > 100 µM | O=c1cc(-c2ccc(O)cc2)oc2cc(O[C@@H]3O[C@H](CO)[C@@H](O)[C@H](O)[C@H]3O)cc(O)c12 [Compound 4, Apigenin-7-O-β-D-glucopyranoside] |  | > 9.62 | > 100 µM |  |  |  |  | 
28.4 ± 1.72 µM | 30.7 ± 4.04 µM | 20.8 ± 1.76 µM | > 100 µM | 18.7 ± 1.25 µM | > 100 µM | 24.9 ± 2.19 µM | 34.2 ± 2.86 µM | 21.1 ± 0.92 µM | COc1cc(-c2cc(=O)c3c(O)cc(O[C@@H]4O[C@H](CO)[C@@H](O)[C@H](O)[C@H]4O)cc3o2)ccc1O [Compound 3, chrysoeriol-7-O-β-D-glucopyranoside] |  | 0.90 | > 100 µM | > 2.92 |  |  |  | 
30.4 ± 2.55 µM | 28.3 ± 1.07 µM | 11 ± 0.97 µM | > 100 µM | 27 ± 1.29 µM | > 100 µM | 22.7 ± 2.2 µM | 29 ± 1.77 µM | 18.9 ± 1.06 µM | O=c1cc(-c2ccc(O)c(O)c2)oc2cc(O)cc(O)c12 [Compound 6, luteolin] |  | 2.46 | > 100 µM | > 3.45 | 1.07 | 0.83 |  | 
1.78 ± 0.08 µM |  | 0.02 µM | 0.13 ± 0.01 µM |  | 0.79 ± 0.08 µM | 0.26 ± 0.03 µM | 4.56 ± 0.48 µM | 0.98 ± 0.07 µM | COc1cccc2c1C(=O)c1c(O)c3c(c(O)c1C2=O)C[C@@](O)(C(=O)CO)C[C@@H]3O[C@H]1C[C@H](N)[C@H](O)[C@H](C)O1 [Doxorubicin, reference compound] |  |  | 52.9 ± 4.09 µM |  | 3.73 | 3.79 | S and G2/M phase arrest | 6.14
